Test results reported in ChEMBL document CHEMBL4330069, “Boosting the efficacy of anti-MRSA β-lactam antibiotics via an easily accessible, non-cytotoxic and orally bioavailable FtsZ inhibitor” (Eur J Med Chem, 2019).
Converted amounts (≈) assume the structure as drawn.

Assays:
Staphylococcus aureus [1] = experiment: Antibacterial activity against Staphylococcus aureus ATCC 29213 after 20 hrs; assay type: functional; conditions: ATCC 29213, 20 h
How it was run: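 Broth microdilution MIC per CLSI guidelines, compounds dissolved in DMSO. Resistant mutants were selected by serial passage of ATCC 29213 in LB at 37 °C with shaking at 250 rpm. Each 20 h culture started at half the MIC, and the concentration was doubled at each transfer. Growth inhibition was read by eye, in duplicate.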

Escherichia coli = experiment: Antibacterial activity against Escherichia coli ATCC 25922 by broth microdilution assay; assay type: functional
How it was run: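 Broth microdilution per CLSI guidelines; compounds dissolved in DMSO; single agents tested; growth inhibition read by eye; run in duplicate (table footnote states at least triplicates).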

[2] = Selective index, ratio of IC50 for mouse L929 cells to MIC for Staphylococcus aureus ATCC 29213
How it was run: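 Selectivity index calculated as L929 IC50 (μM) divided by S. aureus MIC (μM).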

Staphylococcus aureus [3] = experiment: Antibacterial activity against multidrug-resistant Staphylococcus aureus isolate 417 by broth microdilution assay; assay type: functional
How it was run: (§1)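 Broth microdilution MIC per CLSI guidelines against clinical MRSA isolates, for β-lactams and test compound alone and in combination. Compounds were dissolved in DMSO. Growth was read by eye, in duplicate. FIC index = FIC(compound) + FIC(drug); synergy defined as FIC index ≤0.5.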

Staphylococcus aureus [4] = experiment: Antibacterial activity against multidrug-resistant Staphylococcus aureus isolate 1136 by broth microdilution assay; assay type: functional; how it was run: as §1
Staphylococcus aureus [5] = experiment: Antibacterial activity against multidrug-resistant Staphylococcus aureus isolate 2516 by broth microdilution assay; assay type: functional; how it was run: as §1
Staphylococcus aureus [6] = experiment: Antibacterial activity against multidrug-resistant Staphylococcus aureus isolate 358 by broth microdilution assay; assay type: functional; how it was run: as §1
Staphylococcus aureus [7] = experiment: Antibacterial activity against multidrug-resistant Staphylococcus aureus isolate 85 by broth microdilution assay; assay type: functional; how it was run: as §1
Staphylococcus aureus [8] = experiment: Synergistic antibacterial activity against multidrug-resistant Staphylococcus aureus isolate 417 in presence of amoxicillin by broth microdilution assay; assay type: functional
Staphylococcus aureus [9] = experiment: Synergistic antibacterial activity against multidrug-resistant Staphylococcus aureus isolate 3332 in presence of amoxicillin by broth microdilution assay; assay type: functional
How it was run: (§2)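 CLSI broth microdilution on clinical MRSA isolates. MICs were measured for the β-lactam alone, the test agent alone and the two combined. Compounds were dissolved in DMSO, and growth inhibition was scored by eye. FIC index is the sum, over both agents, of MIC in combination divided by MIC alone. An FIC index ≤0.5 was taken as synergy.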

Staphylococcus aureus [10] = experiment: Synergistic antibacterial activity against multidrug-resistant Staphylococcus aureus isolate 256 in presence of methicillin by broth microdilution assay; assay type: functional; how it was run: as §2
Staphylococcus aureus [11] = experiment: Synergistic antibacterial activity against multidrug-resistant Staphylococcus aureus isolate 2516 in presence of methicillin by broth microdilution assay; assay type: functional; how it was run: as §2
Staphylococcus aureus [12] = experiment: Synergistic antibacterial activity against multidrug-resistant Staphylococcus aureus isolate 2224 in presence of methicillin by broth microdilution assay; assay type: functional
How it was run: (§3)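 Clinical MRSA isolate panel; compound and β-lactam tested alone and in combination by CLSI broth microdilution, compounds dissolved in DMSO, growth inhibition scored by eye, run in duplicate. FIC index = FIC(compound) + FIC(drug), each the MIC in combination divided by the MIC alone; an index ≤ 0.5 was called synergy.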

Staphylococcus aureus [13] = experiment: Synergistic antibacterial activity against multidrug-resistant Staphylococcus aureus isolate 2490 in presence of cloxacillin by broth microdilution assay; assay type: functional; how it was run: as §3
Staphylococcus aureus [14] = experiment: Synergistic antibacterial activity against multidrug-resistant Staphylococcus aureus isolate 3332 in presence of cloxacillin by broth microdilution assay; assay type: functional; how it was run: as §2
Staphylococcus aureus [15] = experiment: Synergistic antibacterial activity against multidrug-resistant Staphylococcus aureus isolate 2516 in presence of cloxacillin by broth microdilution assay; assay type: functional; how it was run: as §2
Staphylococcus aureus [16] = experiment: Synergistic antibacterial activity against multidrug-resistant Staphylococcus aureus isolate 1344 in presence of cefuroxime by broth microdilution assay; assay type: functional; how it was run: as §3
Staphylococcus aureus [17] = experiment: Synergistic antibacterial activity against multidrug-resistant Staphylococcus aureus isolate 256 in presence of cefuroxime by broth microdilution assay; assay type: functional; how it was run: as §2
Staphylococcus aureus [18] = experiment: Synergistic antibacterial activity against multidrug-resistant Staphylococcus aureus isolate 417 in presence of meropenem by broth microdilution assay; assay type: functional
Staphylococcus aureus [19] = experiment: Synergistic antibacterial activity against multidrug-resistant Staphylococcus aureus isolate 1749 in presence of meropenem by broth microdilution assay; assay type: functional; how it was run: as §3
Staphylococcus aureus [20] = experiment: Synergistic antibacterial activity against multidrug-resistant Staphylococcus aureus isolate 3580 in presence of meropenem by broth microdilution assay; assay type: functional
Staphylococcus aureus [21] = experiment: Synergistic antibacterial activity against multidrug-resistant Staphylococcus aureus isolate 3580 assessed as fractional Inhibitory concentration index in presence of amoxicillin by broth microdilution assay; assay type: functional
Staphylococcus aureus [22] = experiment: Synergistic antibacterial activity against multidrug-resistant Staphylococcus aureus isolate 3589 assessed as fractional Inhibitory concentration index in presence of methicillin by broth microdilution assay; assay type: functional
Staphylococcus aureus [23] = experiment: Synergistic antibacterial activity against multidrug-resistant Staphylococcus aureus isolate 2516 assessed as fractional Inhibitory concentration index in presence of methicillin by broth microdilution assay; assay type: functional
How it was run: (§4)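 CLSI broth microdilution run on clinical MRSA isolates with each β-lactam alone, the test agent alone, and the two combined; agents dissolved in DMSO. Growth inhibition was read by eye. FIC index = FIC(compound) + FIC(β-lactam), where each FIC is the MIC in combination divided by the MIC alone. An index ≤0.5 was taken as synergy.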

Staphylococcus aureus [24] = experiment: Synergistic antibacterial activity against multidrug-resistant Staphylococcus aureus isolate 3267 assessed as fractional Inhibitory concentration index in presence of methicillin by broth microdilution assay; assay type: functional
Staphylococcus aureus [25] = experiment: Synergistic antibacterial activity against multidrug-resistant Staphylococcus aureus isolate 1402 assessed as fractional Inhibitory concentration index in presence of methicillin by broth microdilution assay; assay type: functional; how it was run: as §4
Staphylococcus aureus [26] = experiment: Synergistic antibacterial activity against multidrug-resistant Staphylococcus aureus isolate 3580 assessed as fractional Inhibitory concentration index in presence of methicillin by broth microdilution assay; assay type: functional
Staphylococcus aureus [27] = experiment: Synergistic antibacterial activity against multidrug-resistant Staphylococcus aureus isolate 2490 assessed as fractional Inhibitory concentration index in presence of cloxacillin by broth microdilution assay; assay type: functional; how it was run: as §4
Staphylococcus aureus [28] = experiment: Synergistic antibacterial activity against multidrug-resistant Staphylococcus aureus isolate 3332 assessed as fractional Inhibitory concentration index in presence of cloxacillin by broth microdilution assay; assay type: functional
Staphylococcus aureus [29] = experiment: Synergistic antibacterial activity against multidrug-resistant Staphylococcus aureus isolate 1717 assessed as fractional Inhibitory concentration index in presence of cloxacillin by broth microdilution assay; assay type: functional; how it was run: as §4
Staphylococcus aureus [30] = experiment: Synergistic antibacterial activity against multidrug-resistant Staphylococcus aureus isolate 757 assessed as fractional Inhibitory concentration index in presence of cefuroxime by broth microdilution assay; assay type: functional
Staphylococcus aureus [31] = experiment: Synergistic antibacterial activity against multidrug-resistant Staphylococcus aureus isolate 1449 assessed as fractional Inhibitory concentration index in presence of cefuroxime by broth microdilution assay; assay type: functional; how it was run: as §4
Staphylococcus aureus [32] = experiment: Synergistic antibacterial activity against multidrug-resistant Staphylococcus aureus isolate 2224 assessed as fractional Inhibitory concentration index in presence of meropenem by broth microdilution assay; assay type: functional; how it was run: as §4
[33] = Tmax in Sprague-Dawley rat at 50 mg/kg, po by UPLC-MS/MS analysis; assay type: ADME, organism-based; conditions: in vivo
Staphylococcus aureus [34] = experiment: Antibacterial activity against multidrug-resistant Staphylococcus aureus ATCC 43300 infected in BALB/C mouse assessed as mouse survival at 50 mg/kg, ip bid co-administered with 25 mg/kg, ip bid cefuroxime measured on day 4 post infection (reference value: 50%)

For `CCCCCCCCCNc1ccc(F)c(C(N)=O)c1F`, the MIC (Staphylococcus aureus [1]) was 1 mg/L (≈ 3.35 µM), the MIC (Escherichia coli) was > 64 mg/L and the “Selectivity Index” value [2] was >32. The MIC (Staphylococcus aureus [3]) was 32 mg/L (≈ 107 µM), the MIC (Staphylococcus aureus [4]) was 16 mg/L (≈ 53.6 µM) and the MIC (Staphylococcus aureus [5]) was 32 mg/L (≈ 107 µM). The MIC (Staphylococcus aureus [6]) was 16 mg/L (≈ 53.6 µM), the MIC (Staphylococcus aureus [7]) was 1020 mg/L (≈ 3430 µM) and the MIC (Staphylococcus aureus [8]) was 8 mg/L. For the same compound, the MIC (Staphylococcus aureus [9]) was 8 mg/L, the MIC (Staphylococcus aureus [10]) was 4 mg/L and the MIC (Staphylococcus aureus [11]) was 4 mg/L. For the same compound, the MIC (Staphylococcus aureus [12]) was 2 mg/L, the MIC (Staphylococcus aureus [13]) was 1 mg/L and the MIC (Staphylococcus aureus [14]) was 2 mg/L. For the same compound, the MIC (Staphylococcus aureus [15]) was 2 mg/L, the MIC (Staphylococcus aureus [16]) was 4 mg/L and the MIC (Staphylococcus aureus [17]) was 2 mg/L. The MIC (Staphylococcus aureus [18]) was 4 mg/L, the MIC (Staphylococcus aureus [19]) was 4 mg/L and the MIC (Staphylococcus aureus [20]) was 8 mg/L. The “fractional inhibitory concentration index (FICI)” value (Staphylococcus aureus [21]) was 0.3, the “fractional inhibitory concentration index (FICI)” value (Staphylococcus aureus [22]) was 0.5 and the “fractional inhibitory concentration index (FICI)” value (Staphylococcus aureus [23]) was 0.2. The “fractional inhibitory concentration index (FICI)” value (Staphylococcus aureus [24]) was 0.1, the “fractional inhibitory concentration index (FICI)” value (Staphylococcus aureus [25]) was 0.6 and the “fractional inhibitory concentration index (FICI)” value (Staphylococcus aureus [26]) was 0.2. The “fractional inhibitory concentration index (FICI)” value (Staphylococcus aureus [27]) was 0.6, the “fractional inhibitory concentration index (FICI)” value (Staphylococcus aureus [28]) was 0.4 and the “fractional inhibitory concentration index (FICI)” value (Staphylococcus aureus [29]) was 2.5. The “fractional inhibitory concentration index (FICI)” value (Staphylococcus aureus [30]) was 0.1, the “fractional inhibitory concentration index (FICI)” value (Staphylococcus aureus [31]) was 1.5 and the “fractional inhibitory concentration index (FICI)” value (Staphylococcus aureus [32]) was 4. The Tmax [33] was 2 h and the Activity (Staphylococcus aureus [34]) was 100%.
